In the RNAGym collection of RNA variant scans (doi:10.1126/science.aae0568):
Variants at the floor of the assay were thinned out.

B1: tRNA (parent)
chain: GUUCCGUUGGCGUAAUGGUAACGCGUCUCCCUCCUAAGGAGAAGACUGCGGGUUCGAGUCCCGUACGGAACG

Variants of: B1
Test: yeast fitness relative to wild type (ratio to wild type); higher = fitter; tRNA-Arg(CCU), competitive growth, 37 C, YPD
How it was run: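 Variants of the tRNA-Arg(CCU) gene were chemically synthesised with a 3% per-site mutation rate across 69 sites and placed at the native genomic locus in Saccharomyces cerevisiae. Six parallel replicates of the pooled strains were competed in YPD at 37°C for 24 hours, and gene amplicons from the start and end populations were read by 100-nucleotide paired-end sequencing. Darwinian fitness relative to wild type was derived from changes in genotype frequencies. Genotypes required ≥ 100 starting reads, and estimates < 0.5 were set to 0.5.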

First: U35C C46G
Second: U35C G48A
The yeast fitness of the first is lower: 0.906 for the first, 0.937 for the second.

Going from C34U C55U A65U to U35C A42U C62G, the yeast fitness falls from 0.607 to 0.546.

First: C34G A43C G50C
Second: U35A A45G
The yeast fitness of the first is lower: ≤ 0.5 for the first, 0.759 for the second.

C34G G58C A65U and C34U U35C A69U cannot be ordered by yeast fitness: ≤ 0.5 for the first, ≤ 0.5 for the second.

Compared with C34U C55G G63A, U35C U47A is higher in yeast fitness: ≤ 0.5 for the first, 0.734 for the second.

Going from C34G G51C U53C to C34U C60G A70C, the yeast fitness falls from 0.616 to ≤ 0.5.

First: C34U G44C G56A
Second: C34U C55U G67C
The yeast fitness of the first is lower: ≤ 0.5 for the first, 0.558 for the second.

C34U C46A G50C and C34G A45C A57C A65G cannot be ordered by yeast fitness: ≤ 0.5 for the first, ≤ 0.5 for the second.

Compared with C34U C55U G63C, C34U A37U is higher in yeast fitness: ≤ 0.5 for the first, 0.535 for the second.

C34G U35G A40U A42G C61G and U35C C61A cannot be ordered by yeast fitness: ≤ 0.5 for the first, ≤ 0.5 for the second.

Going from U35C C61U to U35C C49U G63C, the yeast fitness falls from 0.968 to 0.548.

Going from U35C A36G A45C to C34G G39U U47G, the yeast fitness falls from 0.825 to ≤ 0.5.

C34G C55U G58A and C34U G44A C49A G56C C62A A65C cannot be ordered by yeast fitness: ≤ 0.5 for the first, ≤ 0.5 for the second.

First: C34U G39A U47C G56A
Second: U35A G51C A57U
The yeast fitness of the first is lower: ≤ 0.5 for the first, 0.539 for the second.

First: C34U C55A C62U C66U
Second: C34U C46G A70U
The yeast fitness of the first is lower: ≤ 0.5 for the first, 0.601 for the second.

Compared with C34U A45C G52A A65G, C34U U35G G38A C62U A65C is lower in yeast fitness: 0.688 for the first, ≤ 0.5 for the second.

Compared with U35C U54G, U35C U54A is lower in yeast fitness: 0.552 for the first, ≤ 0.5 for the second.

First: C34G C60U
Second: C34G G48C U59C
The yeast fitness of the first is lower: 0.536 for the first, 0.712 for the second.

U35A G52A U59C C66A G67A and U35C A37U A43C C46U C49U G68A cannot be ordered by yeast fitness: ≤ 0.5 for the first, ≤ 0.5 for the second.

Going from C34U A37U A45U A57G C61U A70G to U35A G68U, the yeast fitness rises from ≤ 0.5 to 0.6.

U35A C60G C62G and C34U G38A C61G cannot be ordered by yeast fitness: ≤ 0.5 for the first, ≤ 0.5 for the second.

First: C34G G44C C66A
Second: U35C G52C
The yeast fitness of the first is higher: 0.595 for the first, ≤ 0.5 for the second.

Going from C34U U47A to C34U U47C, the yeast fitness rises from 0.621 to 0.67.

Going from U35A C60A to U35A C60U, the yeast fitness falls from 0.535 to ≤ 0.5.

U35C G41A A70G and C34U G38A are the same in yeast fitness: 0.689 for the first, 0.689 for the second.

Going from C34G A45U to U35A G48A, the yeast fitness rises from 0.567 to 0.644.

Going from U35C C49G A70U to C34G C49G, the yeast fitness rises from 0.563 to 0.657.

First: U35C G58A
Second: C34U A37U A45U A57G C61U
The yeast fitness of the first is higher: 0.77 for the first, ≤ 0.5 for the second.

First: C34U C49A G67A
Second: U35C G41A A43C A57G
The yeast fitness of the first is lower: ≤ 0.5 for the first, 0.501 for the second.

Compared with C34G G38C G68C, U35C U59A is higher in yeast fitness: 0.582 for the first, 0.878 for the second.

Going from U35C G56A to U35A C62A, the yeast fitness falls from 0.735 to ≤ 0.5.

Going from U35A A43C to C34U C46G A65U, the yeast fitness falls from 0.636 to 0.563.

First: U35A A42G
Second: U35C A43G U54C
The yeast fitness of the first is higher: 0.681 for the first, ≤ 0.5 for the second.

Going from U35A G67C to U35A G67A, the yeast fitness rises from 0.657 to 0.714.

Compared with C34G G48C C62U C66G, C34U A57C is higher in yeast fitness: ≤ 0.5 for the first, 0.553 for the second.

First: C34G G68C
Second: C34G G68A
The yeast fitness of the first is higher: 0.603 for the first, 0.586 for the second.

Going from C34U C55A A70U to C34G G41C C60A, the yeast fitness falls from 0.619 to 0.607.

Going from U35A A36U A45C to U35C U47G C62U A65U, the yeast fitness falls from 0.531 to ≤ 0.5.

U35A A36U A57G and C34G C46A C62U A69C cannot be ordered by yeast fitness: ≤ 0.5 for the first, ≤ 0.5 for the second.

Going from C34U G38C C55A U64C to C34G G48A A70U, the yeast fitness rises from ≤ 0.5 to 0.584.

Going from C34G U53C to C34U G52A, the yeast fitness rises from 0.578 to 0.618.

Going from U35C A42C A43G G48A to U35A C61A A70U, the yeast fitness falls from 0.576 to ≤ 0.5.
